“Also recorded” adds a separate entry of the source.
What was measured:
[1] = test system: purified mitochondria (cytochrome c release); assay: Cytochrome c release immunodetected in supernatant of mitochondria; type: biochemical, mouse; conditions: 1 μM Vpr52-96; immunoblot; Fig. 5 C
In short: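 Mouse liver mitochondria treated with test peptide over a time course. Supernatants cleared by two spins (6,800 g 15 min; 20,000 g 1 h; both 4°C), stored at −80°C, and cytochrome c immunodetected with a mouse monoclonal antibody. In parallel, ΔΨm loss scored by flow cytometry with JC-1 as percent low-ΔΨm mitochondria.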

recombinant VDAC = assay: Plasmon resonance: binding to recombinant VDAC; conditions: control experiments, VDAC concentrations up to 10 μM
isolated mitochondria = assay: Ultrastructure: swelling of isolated mitochondria; type: biochemical, mouse; conditions: for swollen mitochondria: control <5%
ANT proteoliposomes [2] = assay: Pore-opening assay: 4-MUP release from ANT proteoliposomes; type: biochemical, rat; conditions: peptides 1 μM, 60 min, Atr 200 μM = 100%, Fig. 2 C
In short: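 ANT purified from rat heart mitochondria, reconstituted into PC/cardiolipin liposomes, sonicated on ice with 1 mM 4-MUP/10 mM KCl, gel-filtered. Diluted in 10 mM Hepes, 125 mM saccharose pH 7.4, peptide 1 h RT; inhibitors added 30 min earlier. Alkaline phosphatase (0.5 mM MgCl2) 15 min 37°C, stopped at pH 10. 4-MU fluorescence 360/450 nm. Release = % of atractyloside response after untreated background subtraction; n = 3, SD.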

ANT [3] = target: T1, ANT (Rattus norvegicus, UniProt Q05962); assay: Plasmon resonance; type: binding
T1 sequence (Q05962 1-298): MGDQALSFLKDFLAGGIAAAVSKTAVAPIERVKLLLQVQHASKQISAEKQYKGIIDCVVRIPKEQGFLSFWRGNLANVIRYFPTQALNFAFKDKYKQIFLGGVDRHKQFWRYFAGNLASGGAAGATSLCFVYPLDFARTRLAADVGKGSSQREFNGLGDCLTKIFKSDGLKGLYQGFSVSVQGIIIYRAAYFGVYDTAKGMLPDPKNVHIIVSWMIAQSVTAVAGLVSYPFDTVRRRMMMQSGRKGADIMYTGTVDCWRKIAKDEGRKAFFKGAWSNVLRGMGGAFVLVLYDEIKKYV

[4] = test system: purified mitochondria, inner membrane; assay: Respirometry: NADH-dependent oxygen consumption; type: biochemical, mouse
In short: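 Oxygen uptake was recorded by Clark electrode at 37°C (mannitol/KCl/MgCl2/BSA/KH2PO4 medium, pH 7.4) after 2 mM NADH and 1 μM peptide, with rotenone added to test sensitivity; rates are in nmol O2/min/mg protein. For inhibitor tests, mitochondria were pretreated 10 min with 0.8 μM Bcl-2 or 10 μM BA before succinate plus CCCP or NADH. In the kinetics, 15 μM cytochrome c oxidation was followed in parallel, with 100% set by 2.5 mM laurylmaltoside.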

[5] = Pore-opening assay: plain liposomes; type: biochemical; conditions: 4-MUP loaded, data not shown
In short: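 Liposomes sonicated on ice with 1 mM 4-MUP and 10 mM KCl, then freed of unencapsulated probe on Sephadex G-25. Diluted in 10 mM Hepes, 125 mM saccharose pH 7.4 and exposed to inducers for 1 h at RT; inhibitors were added 30 min earlier. Alkaline phosphatase with 0.5 mM MgCl2 was added for 15 min at 37°C and stopped with EDTA buffer at pH 10. 4-MU fluorescence (360/450 nm) was expressed as % of the atractyloside response after subtracting untreated liposomes.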

[6] = test system: purified mitochondria (respiratory chain); assay: Polarography: succinate oxidation of purified mitochondria; type: biochemical, mouse; conditions: 1 μM Vpr52-96, 10 min pretreatment; Fig. 4 A
In short: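 Mouse liver mitochondria, pretreated 10 min with test peptide or untreated, held at 37°C in a Clark-electrode cell. Medium: 0.3 M mannitol, 10 mM KCl, 5 mM MgCl2, 1 mg/ml BSA, 10 mM KH2PO4, pH 7.4. Oxygen consumption traced on succinate with sequential ADP, oligomycin and CCCP additions.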

[7] = test system: purified mitochondria, outer membrane; assay: Cytochrome c oxidation; type: biochemical, mouse; conditions: 15 μM cytochrome c; 100% by 2.5 mM laurylmaltoside; Fig. 5 B
In short: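 Mouse liver mitochondria exposed to test peptide, followed over time. Outer-membrane permeability read as spectrophotometric/spectrofluorometric oxidation of added reduced cytochrome c (15 μM) by cytochrome c oxidase. Maximal (100%) oxidation set by 2.5 mM laurylmaltoside; signal expressed as a percentage of this. Inner-membrane NADH oxidation (2 mM, oxygen consumption) tracked in parallel.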

ANT [8] = target: T1, ANT; assay: Planar lipid bilayers, single channel level, Vpr52-96 plus ANT; type: biochemical; conditions: Vpr52-96 plus ANT 0.4:1 nM, +115 mV; tip-dip technique
In short: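 Rat heart mitochondrial ANT, purified via subtilisin treatment, Triton X-100 solubilization, hydroxyapatite and SP column (0–1 M NaCl). Proteins held 30 min RT with 1 mM CaCl2, 40 μM atractyloside or control electrolyte, mixed with dried lipid (60 μg protein/mg lipid), detergent removed by beads. Tip-dip bilayers, symmetric 100 mM KCl, 2 mM MgCl2, 10 mM Hepes pH 7.4.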

[9] = Planar lipid bilayers, single channel level, Vpr52-96 without ANT; type: biochemical; conditions: <1 nM Vpr52-96
In short: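 Solvent-free planar bilayers formed by monolayer apposition on a 125-μm Teflon aperture, or by tip-dip on patch pipettes. Recording was in symmetric 100 mM KCl, 2 mM MgCl2, 10 mM Hepes pH 7.4, with Ag/AgCl electrodes under applied voltage. Bare membranes were first checked for electrical silence; peptide was added to the aqueous subphase after bilayer formation. Single-channel current traces show the most frequent events.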

ANT proteoliposomes [10] = assay: Binding of FITC-labeled Vpr52-96 to ANT proteoliposomes; design: species or system rat; conditions: FITC-labeled Vpr52-96, 30 min; Fig. 2 A; n = 3
In short: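 ANT was purified from rat heart mitochondria (Triton X-100 extraction, hydroxyapatite, then cation-exchange with a 0–1 M NaCl gradient) and reconstituted at 0.1 mg/ml into phosphatidylcholine/cardiolipin liposomes, then dialysed overnight at 4°C. Proteoliposomes were exposed 30 min to FITC-peptide in 125 mM sucrose/10 mM Hepes pH 7.4, ultracentrifuged (290,000 g, 45 min, 10°C) and read by flow cytometry. Inhibitors were preincubated and washed out; mean ± SD, n = 3.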

[11] = test system: purified mitochondria (respiratory control); assay: Respiratory control; type: biochemical, mouse; conditions: 1 μM Vpr-derived peptides, 10 min
In short: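 Clark-electrode oxygraphy at 37°C in 0.3 M mannitol, 10 mM KCl, 5 mM MgCl2, 1 mg/ml BSA, 10 mM KH2PO4, pH 7.4. Purified mitochondria were pretreated 10 min with 1 μM peptide; succinate oxidation was followed with sequential ADP, oligomycin and CCCP additions. Mean of three determinations.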

PTPC = conditions: cited from earlier work
recombinant Bcl-2 = assay: Plasmon resonance: interaction with recombinant Bcl-2; type: binding, human; conditions: surface plasmon resonance, control experiments

| Compound | order of ΔΨm loss, inner MMP and cytochrome c release [1] | specific binding to VDAC (recombinant VDAC) | swollen mitochondria (isolated mitochondria; 5 min after 3 μM Vpr52-96, X ± SEM, n = 3) | swollen mitochondria (isolated mitochondria; 15 min after 3 μM Vpr52-96) | ultrastructural effect (in words) (isolated mitochondria; Vpr52-96-treated mitochondria, Fig. 6 C) | permeabilization of ANT proteoliposomes (ANT proteoliposomes [2]) | sensorgram: increase of binding as a function of time (ANT [3]; plasmon resonance, association and dissociation phase, Fig. 1 A) | binding affinity for ANT (in words) (ANT [3]; surface plasmon resonance, purified detergent-solubilized ANT) | NADH-dependent oxygen consumption (IM permeabilization to NADH) ([4]; 1 μM Vpr52-96, 2 mM NADH, Fig. 5 A) | time of maximal NADH oxidation after addition ([4]; Vpr52-96, 2 mM NADH, Fig. 5 B) | effect on plain liposomes [5] | effect on respiration (succinate oxidation) [6] | access of cytochrome c to cytochrome c oxidase [7] | channel conductance, Vpr52-96 plus ANT (ANT [8]) | channel formation at low doses without ANT [9] | binding to ANT liposomes compared with protein-free liposomes (ANT proteoliposomes [10]) | effect on RC (in words) [11] | action on PTPC and mitochondrial hallmarks of apoptosis (PTPC) | interaction with recombinant Bcl-2 (recombinant Bcl-2) |
| --- | --- | --- | --- | --- | --- | --- | --- | --- | --- | --- | --- | --- | --- | --- | --- | --- | --- | --- | --- |
| CC[C@H](C)[C@H](NC(=O)CNC(=O)[C@@H](NC(=O)[C@H](CCCNC(=N)N)NC(=O)[C@H](CO)NC(=O)[C@H](Cc1c[nH]cn1)NC(=O)[C@H](CCCNC(=N)N)NC(=O)[C@H](CS)NC(=O)CNC(=O)[C@@H](NC(=O)[C@H](CCCNC(=N)N)NC(=O)[C@H](Cc1ccccc1)NC(=O)[C@H](Cc1c[nH]cn1)NC(=O)[C@@H](NC(=O)[C@H](Cc1ccccc1)NC(=O)[C@H](CC(C)C)NC(=O)[C@H](CC(C)C)NC(=O)[C@H](CCC(N)=O)NC(=O)[C@H](CCC(N)=O)NC(=O)[C@H](CC(C)C)NC(=O)[C@@H](NC(=O)[C@H](CCCNC(=N)N)NC(=O)[C@@H](NC(=O)[C@H](CC(C)C)NC(=O)[C@H](C)NC(=O)[C@H](CCC(=O)O)NC(=O)[C@@H](NC(=O)CNC(=O)[C@@H](NC(=O)[C@H](Cc1c[nH]c2ccccc12)NC(=O)[C@@H](NC(=O)[C@@H](N)CC(=O)O)[C@@H](C)O)[C@@H](C)O)C(C)C)[C@@H](C)CC)[C@@H](C)CC)[C@@H](C)CC)[C@@H](C)CC)[C@@H](C)CC)C(=O)N[C@H](C(=O)N[C@@H](CCC(N)=O)C(=O)N[C@@H](CCC(N)=O)C(=O)N[C@@H](CCCNC(=N)N)C(=O)N[C@@H](CCCNC(=N)N)C(=O)N[C@H](C(=O)N[C@@H](CCCNC(=N)N)C(=O)N[C@@H](CC(N)=O)C(=O)NCC(=O)N[C@@H](C)C(=O)N[C@@H](CO)C(=O)N[C@@H](CCCCN)C(=O)N[C@@H](CO)C(=O)O)[C@@H](C)O)[C@@H](C)CC [Vpr52-96] | the ΔΨm loss occurred before cytochrome c release can be detected by immunoblot; also recorded: causes inner MMP well before OM becomes permeable to cytochrome c | no specific binding | 82 ± 4% | 99 ± 1% | exhibited matrix swelling before OM rupture became apparent | caused permeabilization of ANT proteoliposomes | exhibits an increase of binding as a function of time and a positive signal at the start of the dissociation phase (off) | affinity in the nanomolar range | prompted a significant, NADH-stimulated oxygen consumption | 10 min | had no effect on plain liposomes | increased succinate oxidation preceding ADP addition and abolished both the inhibitory effect of oligomycin (a specific ATPase inhibitor) and the stimulatory effect of uncoupling by the protonophore CCCP; also recorded: not associated with a significant decrease of the oxidation rate; also recorded: adding cytochrome c to Vpr52-96–treated mitochondria oxidizing succinate did not stimulate the rate of oxygen uptake | only induced a marginal access of cytochrome c to cytochrome c oxidase | 190 ± 2 pS | incapable of forming channels | greatly facilitated in liposomes in which ANT has been reconstituted compared with protein-free liposomes | gross deficiency in respiratory control |  |  |
| Vpr1-96: entire (full-length) Vpr protein |  |  |  |  |  |  |  |  |  |  |  |  |  |  |  |  | also reduced the RC values | act on the PTPC to induce all mitochondrial hallmarks of apoptosis, including ΔΨm loss and the release of cytochrome c and apoptosis-inducing factor (AIF) |  |
| Vpr53-96: printed once; probably Vpr52-96 |  |  |  |  |  |  |  |  |  |  |  |  |  |  |  |  |  |  | found not to interact with recombinant Bcl-2 |
